# RGS4 pot = potentiators or activators of RGS4. HEK293 M3R/inducible RGS4, carbachol calcium flux Fluo4; hits give low values. B-score at 10 µM. actives 0.92% (n = 310,000);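 active = B-score of the integrated calcium signal more than 4 SD below the library mean, with starting fluorescence not abnormally high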;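 note: negative B-score means reduced calcium response which marks RGS4 activation or potentiation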
#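 Also added: carbachol at ECmax as muscarinic agonist stimulus; Assay system: HEK293 cells with stable M3R and inducible RGS4; Timing: overnight RGS4 induction, 30 min dye load 37 °C, 20 min compound RT; Measured by: Fluo4-AM (2 µM) calcium-flux fluorescence, kinetic read.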
# MrgX1 ag = agonists of human MrgX1 receptor. Q96LB2. MrgX1-HEK293 cells, Fluo-4 calcium fluorescence, agonist mode; hits give high values. B-score at 10 µM. actives 0.44% (n = 310,000);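 active = calcium response B-score plate-corrected fluorescence ratio at least 3 library SD, with starting fluorescence B-score inside 5 SD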
#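 Assay system: MrgX1-expressing HEK293 cells / Amount: fifteen thousand cells per well / Doses: test compound in the initial addition of three / Timing: cells plated overnight, dye loaded 0.5 h 37 °C, 0.5 h room temperature / Technique: kinetic calcium dye fluorescence, Fluo-4 NW / Control set: positive and negative controls per plate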
# MrgX1 antagonist = antagonists of human MrgX1 receptor; Q96LB2; MRGX1-HEK293 calcium flux, Fluo-4, BAM8-22 antagonism; hits give low values; B-score at 10 µM; actives 1.3% (n = 310,000); AID 588676;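 active = calcium-response B-score plate-corrected more than 3 library SD below zero, starting fluorescence within 5 deviations, no agonist response on first addition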;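 note: peak minus trough fluorescence over baseline after final BAM8-22 challenge near maximal dose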
# RGS4 block = human RGS4 inhibition; actives 0.45% (n = 310,000); B-score at 10 µM; P49798; HEK293 M3R/RGS4 inducible, Fluo-4 calcium flux; hits give high values; triggered by carbachol at its EC20;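 active = B-score, a plate-corrected calcium signal, over three deviations above library mean, with baseline fluorescence within five deviations of library mean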;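 note: RGS4 expression induced by doxycycline in cells with stable M3 receptor; B-score is computed from the integrated fluorescence ratio over baseline after carbachol; higher B-score means a larger calcium signal and so more RGS4 inhibition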
# Target sequence (P49798 whole entry, looked up): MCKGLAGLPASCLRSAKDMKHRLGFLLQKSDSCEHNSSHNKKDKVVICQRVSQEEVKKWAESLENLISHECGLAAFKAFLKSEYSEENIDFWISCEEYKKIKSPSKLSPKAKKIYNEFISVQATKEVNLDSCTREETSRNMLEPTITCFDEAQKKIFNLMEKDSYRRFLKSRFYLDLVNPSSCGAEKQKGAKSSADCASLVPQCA
# MrgX1 allo act = allosterically activates human MrgX1 receptor signaling; Q96LB2; MrgX1-HEK293, Fluo-4 calcium flux, FDSS; hits give high values; B-score at 10 µM; actives 0.63% (n = 310,000);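 active = plate-corrected calcium response at least 3 library SD above typical, normal starting fluorescence, not activating the receptor alone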;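 note: compound read alongside a low EC10 to EC30 dose of BAM8-22 agonist; peak minus trough fluorescence over baseline measured at the second addition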
# Kir21 block = Kir2.1 (mouse) channel inhibition; P35561; HEK293-Kir2.1, FluxOR thallium flux fluorescence; hits give low values; B-score at 10 µM; actives 0.85% (n = 310,000);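 active = fluorescence ratio B-score at or below minus 3 SD of library scores, with starting-brightness B-score within 2 SD, cut at about -4.2 in these data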;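 note: channel flux triggered by added potassium and thallium sulfate stimulus; B-score of peak minus minimum fluorescence over baseline after thallium stimulus; more negative B-score means stronger Kir2.1 block with less thallium influx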
# Target sequence (P35561 whole entry, looked up): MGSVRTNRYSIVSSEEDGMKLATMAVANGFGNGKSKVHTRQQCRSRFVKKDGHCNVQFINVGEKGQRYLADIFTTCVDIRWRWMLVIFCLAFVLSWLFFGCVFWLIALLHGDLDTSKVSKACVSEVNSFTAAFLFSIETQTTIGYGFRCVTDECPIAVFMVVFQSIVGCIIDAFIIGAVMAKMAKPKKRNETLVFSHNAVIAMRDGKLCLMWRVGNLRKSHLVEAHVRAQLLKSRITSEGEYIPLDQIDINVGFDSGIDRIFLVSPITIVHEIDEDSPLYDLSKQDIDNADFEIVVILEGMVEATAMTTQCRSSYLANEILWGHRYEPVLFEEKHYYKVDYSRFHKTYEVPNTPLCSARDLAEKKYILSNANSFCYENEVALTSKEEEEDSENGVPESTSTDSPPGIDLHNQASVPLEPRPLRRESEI
# * hit, by the source's call; i = inactive. An excerpt weighted towards active compounds, which were near 4.1% of everything screened.
SMILES,RGS4 pot,MrgX1 ag,MrgX1 antagonist,RGS4 block,MrgX1 allo act,Kir21 block
CCN(NC(=O)C(O)(c1ccc(F)cc1)c1ccc(F)cc1)C(=O)c1ccccc1,i,i,-5.8*,i,i,-0.05
C/C(=C\C(=O)c1cccnc1)Nc1ccc(O)cc1,i,i,i,i,i,-0.02
CCN(CC)CCNC(=O)CSc1c2c(nc3cc(Cl)ccc13)CCCC2,-7.3*,i,i,i,i,-1
COc1ccc([N+](=O)[O-])cc1NC(=O)CSCc1cc(C)cc(C)c1,i,i,i,i,i,-8.7*
CCc1nc(SCC(=O)NC2CCCC2)c2oc3ccccc3c2n1,i,i,i,i,i,-0.01
O=C(c1ccc2c(c1)OCO2)C1CCCN(Cc2ccc(OC(F)F)cc2)C1 (centres undefined),i,i,i,i,i,-10*
O=C(CSc1nnc(CNC(=O)c2ccc(F)cc2)o1)NCc1ccc(F)cc1,i,i,i,i,i,-0.26
CC(=O)c1cc(F)ccc1OCC(=O)N1CCCc2ccccc21,i,i,i,i,i,-6.5*
CN1CCC(OC(=O)COc2ccc(Br)cc2)CC1,-7.5*,i,i,i,i,2.1
COc1cc(/C=C2\SC(c3ccc(C)cc3)=NC2=O)ccc1O,i,i,-5.8*,i,i,-0.1
CCOC(=O)c1c(NC(=O)C(NCCN(C)C)c2ccccc2)sc2c1CCCC2 (centres undefined),i,i,i,i,i,-6.2*
CCOC(=O)CC1ON(C)C(=O)N1c1ccc(Cl)cc1Cl (centres undefined),i,i,i,i,i,-0.82
O=[N+]([O-])c1ccc(/C=N/NC2=NS(=O)(=O)c3ccccc32)cc1,i,i,i,i,i,1.7
O=C(Cc1cc(=O)[nH]c(=O)[nH]1)NCc1ccc(Cl)cc1,i,i,i,i,i,-0.54
Cc1ccccc1Nc1nc(-c2cccnc2)nc2ccccc12,-7.2*,42*,i,i,i,-0.07
CSc1ccc(CN2CCC(Oc3cccc(C(=O)N4CCCC4)c3)CC2)cc1,i,i,i,i,i,-4.6*
CSCC[C@H](NC(=O)c1ccc2ccccc2c1)C(=O)N1CCC2(CC1)NCCc1[nH]cnc12,-7.6*,i,i,i,i,-0.21
CSc1nnc(C)c(/C=C/NOCc2cccc(F)c2)n1,i,i,i,i,i,-2.7
COc1cc2cc(CN(CCc3ccccc3C)C(=S)NCCCN(C)C)c(=O)[nH]c2cc1OC,i,i,i,i,i,-1
CC(/C=C1\NC(=S)NC1=O)=C\c1ccccc1,i,i,-5.1*,i,i,0.17
CCOC(=O)c1nnn(-c2nonc2N)c1-c1ccccc1Cl,i,i,i,i,i,-4.9*
O=C(NCc1cc(C(F)(F)F)cc(C(F)(F)F)c1)C1CC(c2ccccc2[N+](=O)[O-])=NO1 (centres undefined),i,i,i,i,i,-1.1
COc1cccc(-c2cc3nc4c(c(NCC(C)(C)CN(C)C)n3n2)CCCC4)c1,i,i,i,i,i,0.8
CC(C)(C)CC(=O)N[C@@H](Cc1ccccc1)c1nc2ccccc2[nH]1,i,i,i,i,i,-1.4
CCCOC(=O)c1ccc(NC(=O)c2cc(=O)[nH]c3ccccc23)cc1,i,i,i,i,i,-1.3
SMILES,RGS4 pot,MrgX1 ag,MrgX1 antagonist,RGS4 block,MrgX1 allo act,Kir21 block
Cc1ccsc1/C=C1/C(=O)NN(c2ccccc2)C1=O,i,33*,i,i,i,-0.99
OC(CCN1CCCC1)(c1ccccc1)C1CCCCC1 (centres undefined),i,i,i,i,i,-1.6
COC(=O)C(CCCN1C(=O)c2ccccc2C1=O)(NC(C)=O)c1nn[nH]n1 (centres undefined),i,i,i,i,i,2.1
O=C(Nc1ccc(F)cc1)C1CCCN1S(=O)(=O)c1cccc2nsnc12 (centres undefined),i,i,i,i,i,0.32
O=[N+]([O-])c1cccnc1-n1cnc2ccccc21,i,i,i,i,i,0.06
Cc1ccc(Sc2ncccc2COC(=O)Nc2c(C)cccc2C)cc1,i,i,i,i,i,-4.6*
COc1ccc(OCc2nn3c(-c4cccc(OC)c4)nnc3s2)cc1,i,i,i,i,i,-0.25
COc1cc2[nH]c(=O)n(CCCCCC(=O)N3CC=C(c4ccccc4)CC3)c(=O)c2cc1OC,-8.8*,i,i,i,i,0.65
Cc1nnc(NC(=O)CSc2nc3ccccc3o2)s1,i,i,i,i,i,0.13
Cc1cccc(C)c1-n1nnnc1C(C)(C)N1CCN(N=O)CC1,i,i,i,i,i,-0.21
Cc1ccc(S(=O)(=O)N2CCOCC2)cc1C(=O)OCc1nnc(-c2ccccc2)o1,i,i,i,i,i,0.32
Cc1ccc(-n2nc(C)c(/C=N/NC(=O)c3cccnc3)c2Cl)cc1,i,i,-4.8*,i,i,2.1
Cc1ccc(S(=O)(=O)N2CCC(=O)N(C(COCc3ccc(Cl)cc3)C(C)C)CC2)cc1 (centres undefined),i,i,i,i,i,0.32
Cc1ccc(S(=O)(=O)CCC(=O)OC(C)C(=O)NC2CCCCC2C)cc1 (centres undefined),i,i,i,i,i,-1.7
CC(=O)c1ccccc1Oc1cc(NN2CCCCC2)c([N+](=O)[O-])cc1[N+](=O)[O-],-8.3*,i,i,i,i,-0.91
CCCCc1cn([C@@H](CCCCN)C(=O)N2CCNCC2)nn1,i,i,i,i,i,0.02
O=C(Nc1nc2ccccc2s1)C1CCN(S(=O)(=O)c2cc([N+](=O)[O-])ccc2Cl)CC1,i,i,-5.3*,i,i,1.2
CC(C)(C)NC(=O)NC(=O)COC(=O)Cc1c(Cl)cccc1Cl,i,i,i,i,i,-1.5
COc1cccc(N2C(=O)CC(NNc3nc4ccccc4s3)C2=O)c1 (centres undefined),i,30*,i,i,i,1.8
CC1=NN(S(=O)(=O)c2ccc(Cl)cc2Cl)C(=O)c2ccccc2O1,i,i,i,i,i,-4.8*

# Assay outcomes deposited in PubChem by Johns Hopkins Ion Channel Center.
